Source: paper PMC3918441 (Cell reports, 2014)

Key:
KDM5B PHD3 finger [1] = assay: 1H,15N HSQC NMR titration, KDM5B PHD3; type: binding, human; details: WT PHD3; 1H,15N HSQC titration, 298K, 0.1 mM protein, 12-mer peptides
Procedure, shortened: (§1)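 1H,15N HSQC titration of uniformly 15N-labeled PHD3 at 0.1 mM, wild type or mutated (including D1506R). Spectra recorded with increasing concentrations of 12-mer histone tail peptides and superimposed. Per-residue normalized chemical shift changes calculated as Δδ = √[(ΔδH)² + (ΔδN/5)²].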

KDM5B PHD1 finger = biological target: T1, KDM5B PHD1 finger (Homo sapiens, UniProt Q9UGL1); assay: 1H,15N HSQC NMR titration, KDM5B PHD1; type: binding; details: WT PHD1; NMR spectra, 298K, 0.1 mM 15N-labeled protein, 12-mer peptide
T1 sequence (Q9UGL1 309-359 limits assumed): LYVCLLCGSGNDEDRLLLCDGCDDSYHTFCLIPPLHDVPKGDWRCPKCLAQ
Procedure, shortened: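 Uniformly 15N-labeled wild-type PHD1 at 0.1 mM; 1H,15N HSQC spectra recorded over increasing concentrations of 12-mer histone tail peptides. Normalized shift change Δδ = √[(ΔδH)² + (ΔδN/5)²] in ppm. Kd obtained by nonlinear least-squares fit of Δδ against peptide and protein concentrations to a quadratic binding equation.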

KDM5B PHD3 finger [2] = assay: Tryptophan fluorescence titration, KDM5B PHD3; type: binding, human; details: WT PHD3; NMR and fluorescence spectroscopy
Procedure, shortened: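 Tryptophan fluorescence at 25 °C: PHD3 in PBS titrated with increasing histone peptide concentrations. Excitation 295 or 280 nm; emission scanned 305–405 nm in 0.5 nm steps with 1 s integration; three scans averaged. Kd from nonlinear least-squares fit of intensity change to a quadratic binding equation; mean of three separate experiments, error as standard deviation.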

[3] = system: KDM5B PHD3 mutants (W1502, W1512, D1506R); assay: Binding to KDM5B PHD3 mutants; design: species or system human; details: Fig. 6c-e
Procedure, shortened: as §1

Substance	pattern of chemical shift changes in HSQC spectra of PHD3 (KDM5B PHD3 finger [1])	affinity of association (KDM5B PHD1 finger)	preference of PHD3 among H3K4me3/2/1/0 (KDM5B PHD3 finger [2])	interaction with PHD3 D1506R mutant ([3]; acidic D1506 replaced with an arginine)	interaction with PHD3 W1502 and W1512 mutants ([3]; mutation of W1502 and W1512)
H3K4me1: H3K4me1 peptide, residues 1-12 of H3, monomethylated lysine 4	almost identical pattern of chemical shift changes	–	–	–	–
H3K4me2: H3K4me2 peptide, residues 1-12 of H3, dimethylated lysine 4	almost identical pattern of chemical shift changes	–	–	–	–
H3K4me3: trimethylated H3K4me3 peptide, 12-mer histone tail peptide; biotinylated in pull-downs	almost identical pattern of chemical shift changes	almost negligible association in the mM range of affinities	only slight preference for the trimethylated state of H3K4	reduced it	disrupted interaction
